Values belong to the compound of their own block, whether it stands above or below them.
Tests used:
Type in all cases: biochemical
LRRK2 [1] = target: T1, LRRK2 (Mus musculus, UniProt Q5S006); test: Radiometric TLC assay of LRRK2-catalyzed GTP hydrolysis; conditions: for Ki: read-out: apparent dissociation constant Ki,app
How it was run: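 LRRK2 purified from BAC-transgenic mouse brain (30 nM) starts GTP hydrolysis with GTP plus [α-33P]-GTP. Runs are in triplicate, 20 min at room temperature, stopped with 20 mM EDTA. [α-33P]-GDP is resolved on PEI-cellulose TLC (0.5 M KH2PO4, pH 3.4) and counted by scintillation. Initial velocities versus [GTP] are fitted to Michaelis–Menten.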

LRRK2 [2] = target: T1, LRRK2; test: TR-FRET assay of LRRK2-catalyzed PLK-peptide phosphorylation
How it was run: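 Mouse-brain-derived LRRK2 (4 nM) phosphorylates PLK-peptide (RRRSLLE) with varied ATP. Runs are in duplicate, 4 h at room temperature, stopped with 10 mM EDTA, then 2 h with 2 nM Eu-anti-phospho-PLK before the TR-FRET read. For inhibitor studies, ATP is varied at 100 nM PLK-peptide with test compound 0–16.7 µM. Initial velocities are fitted by nonlinear least squares.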

LRRK2 [3] = target: T1, LRRK2; test: Radiometric assay of LRRK2-catalyzed LRRKtide phosphorylation; conditions: for effect of nucleotide on kinase activity: LRRKtide phosphorylation, data not shown
[4] = 200 µM GTP, 0.5 mM ADP, 0.5 mM ATP or 1 µM PLK

T1 sequence (Q5S006 whole entry): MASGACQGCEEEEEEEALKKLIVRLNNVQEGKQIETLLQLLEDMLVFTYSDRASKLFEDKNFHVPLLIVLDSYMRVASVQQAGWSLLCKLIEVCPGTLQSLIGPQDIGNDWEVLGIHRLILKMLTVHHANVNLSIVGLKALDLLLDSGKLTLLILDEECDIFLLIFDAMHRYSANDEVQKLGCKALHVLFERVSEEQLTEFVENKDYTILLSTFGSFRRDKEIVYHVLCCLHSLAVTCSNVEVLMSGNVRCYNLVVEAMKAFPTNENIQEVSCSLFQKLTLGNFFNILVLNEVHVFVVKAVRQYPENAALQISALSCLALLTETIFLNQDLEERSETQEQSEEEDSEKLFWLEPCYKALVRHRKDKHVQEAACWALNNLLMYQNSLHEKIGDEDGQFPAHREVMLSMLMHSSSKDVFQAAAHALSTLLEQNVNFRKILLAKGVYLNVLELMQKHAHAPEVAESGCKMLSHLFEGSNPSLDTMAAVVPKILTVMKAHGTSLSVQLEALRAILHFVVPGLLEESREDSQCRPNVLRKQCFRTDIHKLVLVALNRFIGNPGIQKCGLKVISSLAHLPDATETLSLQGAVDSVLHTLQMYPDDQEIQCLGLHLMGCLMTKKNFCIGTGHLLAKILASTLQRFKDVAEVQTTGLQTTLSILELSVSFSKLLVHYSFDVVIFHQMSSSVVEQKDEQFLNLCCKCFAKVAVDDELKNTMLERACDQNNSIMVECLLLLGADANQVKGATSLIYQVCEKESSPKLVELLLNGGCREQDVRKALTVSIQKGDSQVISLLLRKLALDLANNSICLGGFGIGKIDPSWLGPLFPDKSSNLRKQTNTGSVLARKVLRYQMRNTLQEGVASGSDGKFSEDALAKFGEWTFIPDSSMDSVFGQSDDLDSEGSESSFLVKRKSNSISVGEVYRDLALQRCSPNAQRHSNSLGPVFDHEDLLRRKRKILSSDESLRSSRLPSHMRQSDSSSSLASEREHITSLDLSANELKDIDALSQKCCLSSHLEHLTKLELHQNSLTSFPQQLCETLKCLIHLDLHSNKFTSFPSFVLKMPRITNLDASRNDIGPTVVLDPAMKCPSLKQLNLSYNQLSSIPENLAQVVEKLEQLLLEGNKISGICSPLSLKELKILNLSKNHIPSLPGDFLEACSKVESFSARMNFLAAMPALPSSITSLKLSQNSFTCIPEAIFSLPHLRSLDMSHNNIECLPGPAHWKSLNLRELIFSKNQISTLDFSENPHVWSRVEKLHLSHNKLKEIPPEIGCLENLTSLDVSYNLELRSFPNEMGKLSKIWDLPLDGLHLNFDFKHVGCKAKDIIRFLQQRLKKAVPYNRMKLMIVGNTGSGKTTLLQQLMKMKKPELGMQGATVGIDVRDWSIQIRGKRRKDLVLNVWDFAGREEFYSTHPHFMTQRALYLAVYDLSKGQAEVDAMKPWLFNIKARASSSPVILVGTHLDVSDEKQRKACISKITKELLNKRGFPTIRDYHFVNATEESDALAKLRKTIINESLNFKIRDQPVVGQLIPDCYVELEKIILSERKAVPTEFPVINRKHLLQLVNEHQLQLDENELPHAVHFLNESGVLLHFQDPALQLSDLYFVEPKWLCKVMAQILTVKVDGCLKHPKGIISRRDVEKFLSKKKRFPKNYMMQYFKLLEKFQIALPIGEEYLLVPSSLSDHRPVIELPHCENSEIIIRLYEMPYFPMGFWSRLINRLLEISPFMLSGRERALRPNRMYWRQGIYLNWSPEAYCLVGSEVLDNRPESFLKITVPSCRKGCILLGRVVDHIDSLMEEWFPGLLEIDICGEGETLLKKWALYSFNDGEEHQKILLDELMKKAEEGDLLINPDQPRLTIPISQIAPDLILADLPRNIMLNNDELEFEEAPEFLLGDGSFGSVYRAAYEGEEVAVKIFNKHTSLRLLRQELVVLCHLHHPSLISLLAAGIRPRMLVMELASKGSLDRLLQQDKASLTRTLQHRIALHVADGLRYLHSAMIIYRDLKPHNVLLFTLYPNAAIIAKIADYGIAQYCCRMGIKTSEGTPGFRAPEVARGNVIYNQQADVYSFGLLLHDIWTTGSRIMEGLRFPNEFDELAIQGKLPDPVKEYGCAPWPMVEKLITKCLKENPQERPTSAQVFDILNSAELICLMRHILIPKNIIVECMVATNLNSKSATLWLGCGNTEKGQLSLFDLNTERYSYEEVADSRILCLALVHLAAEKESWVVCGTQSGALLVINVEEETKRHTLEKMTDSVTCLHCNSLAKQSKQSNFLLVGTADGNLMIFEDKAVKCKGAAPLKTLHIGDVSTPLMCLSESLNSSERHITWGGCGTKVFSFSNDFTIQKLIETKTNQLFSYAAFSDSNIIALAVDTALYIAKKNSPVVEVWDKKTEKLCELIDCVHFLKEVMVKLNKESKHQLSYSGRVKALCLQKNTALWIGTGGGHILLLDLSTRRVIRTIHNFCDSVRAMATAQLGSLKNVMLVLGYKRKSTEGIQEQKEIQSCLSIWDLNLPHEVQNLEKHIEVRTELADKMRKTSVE

SMILES: Nc1ncnc2c1ncn2[C@@H]1O[C@H](COP(=O)(O)OP(=O)(O)O)[C@@H](O)[C@H]1O [ADP]
difference in dissociation constants, GTPase vs kinase reaction (LRRK2 [1]): 30 fold
inhibition of GTPase activity (LRRK2 [1]; [4]): Inhibition of GTPase activity was detected
Ki (LRRK2 [1]; 200 µM GTP): 600 ± 100 µM

SMILES: Nc1ncnc2c1ncn2[C@@H]1O[C@H](COP(=O)(O)O)[C@@H](O)[C@H]1O [AMP]
Ki (LRRK2 [2]; read-out: Ki,e, PLK-peptide as phosphoryl acceptor): 2.5 µM
difference of Ki,e between PLK-peptide and LRRKtide reactions (LRRK2 [3]): 5 fold
Ki (LRRK2 [3]; read-out: Ki,e, LRRKtide as phosphoryl acceptor): 12 µM

SMILES: Nc1ncnc2c1ncn2[C@@H]1O[C@H](COP(=O)(O)OP(=O)(O)OP(=O)(O)O)[C@@H](O)[C@H]1O [ATP]
KA (KATP) (LRRK2 [2]; ATP with PLK-peptide as phosphoryl acceptor, global fit): 13 ± 2.9 µM
KA (KATP) (LRRK2 [3]; ATP with LRRKtide as phosphoryl acceptor, global fit): 67 ± 6.4 µM
inhibition of GTPase activity (LRRK2 [1]; [4]): Inhibition of GTPase activity was detected

SMILES: CN[C@@H]1C[C@H]2O[C@@](C)([C@@H]1OC)n1c3ccccc3c3c4c(c5c6ccccc6n2c5c31)C(=O)NC4 [staurosporine]
inhibition of LRRK2 kinase activity (LRRK2 [2]; kinase assay not specified, data not shown): inhibits LRRK2 kinase activity
inhibition of GTPase activity (LRRK2 [1]; data not shown): does not inhibit GTPase activity at all

Further lines, with some results ahead:

Ki (LRRK2 [1]; 200 µM GTP): 97 ± 16 µM
SMILES: Nc1nc2c(ncn2[C@@H]2O[C@H](COP(=O)(O)OP(=O)(O)O)[C@@H](O)[C@H]2O)c(=O)[nH]1 [GDP]
effect of nucleotide on kinase activity (LRRK2 [3]): no significant activation or inhibition of kinase activity was detected

Ki (LRRK2 [1]; 200 µM GTP): 2900 ± 300 µM
SMILES: Nc1nc2c(ncn2[C@@H]2O[C@H](COP(=O)(O)O)[C@@H](O)[C@H]2O)c(=O)[nH]1 [GMP]
effect of nucleotide on kinase activity (LRRK2 [3]): no significant activation or inhibition of kinase activity was detected

solvent isotope effect ^Dkcat (LRRK2 [1]; 1 mM GTP, pH 7.4, D2O molar fraction 0.86, four experiments): 0.97 ± 0.04
kcat (LRRK2 [1]; GTP hydrolysis): 0.23 ± 0.02 s⁻¹
Km (LRRK2 [1]; read-out: Km (KGTP), GTP hydrolysis): 210 ± 29 µM
SMILES: Nc1nc2c(ncn2[C@@H]2O[C@H](COP(=O)(O)OP(=O)(O)OP(=O)(O)O)[C@@H](O)[C@H]2O)c(=O)[nH]1 [GTP]
effect of nucleotide on kinase activity (LRRK2 [3]): no significant activation or inhibition of kinase activity was detected
